M5 PAM – potentiates acetylcholine response at human M5 receptor; P08912; CHO-K1 hM5, Fluo-8 calcium, ACh EC20 PAM; 0% = ACh EC20, 100% = ACh EC100; activation, % at 3 µM; 360,000 tested, 0.3% active;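 active = activation above the run cutoff, the mean activation of all test compounds plus 3 SD, cut at about 18% in these data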
Target sequence (P08912 whole entry, looked up): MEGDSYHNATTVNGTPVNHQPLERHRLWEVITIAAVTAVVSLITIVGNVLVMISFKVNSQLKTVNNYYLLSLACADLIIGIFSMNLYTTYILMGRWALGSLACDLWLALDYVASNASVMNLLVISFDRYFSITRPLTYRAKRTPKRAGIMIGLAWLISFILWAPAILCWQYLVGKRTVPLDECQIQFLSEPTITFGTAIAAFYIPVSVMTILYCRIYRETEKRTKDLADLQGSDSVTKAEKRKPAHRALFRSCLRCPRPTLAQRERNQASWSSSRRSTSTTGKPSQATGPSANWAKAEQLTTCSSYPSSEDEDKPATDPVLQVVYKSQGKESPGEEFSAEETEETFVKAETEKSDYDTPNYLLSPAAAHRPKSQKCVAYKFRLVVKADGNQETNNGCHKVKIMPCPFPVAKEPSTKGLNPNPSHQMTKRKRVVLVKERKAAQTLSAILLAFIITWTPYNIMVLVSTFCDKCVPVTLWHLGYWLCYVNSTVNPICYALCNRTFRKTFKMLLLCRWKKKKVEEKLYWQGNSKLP
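Test system: CHO-K1 hM5 cells / Doses: single-point, 3 µM nominal / Times: Post-acetylcholine fluorescence recording 140 s / Technique: Fluo-8 calcium fluorescence / Measure: Max/basal fluorescence ratio as % of EC20–EC100 ACh window / Benchmarks: low control EC20 acetylcholine (0%), high control EC100 acetylcholine (100%) / Replicates: one well per compound, no replicates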
M5 ag – agonists of human muscarinic M5 receptor (CHRM5). P08912. CHO-K1 hM5 cells, Fluo-8 calcium fluorescence; 0% DMSO wells, 100% maximal acetylcholine response. activation, % at 3 µM. 360,000 tested, 0.19% active;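 active = activation above the run's mean over test compounds plus 3 SD, cut at about 23% in these data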;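 note: signal is peak over basal fluorescence ratio across the kinetic read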
M1 antag – antagonists of human M1 muscarinic receptor; P11229; CHO-K1 hM1, Fluo-8 calcium fluorescence, ACh EC80 antagonist; inhibition, % at 3 µM; 360,000 tested, 1.3% active; AID 588852;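 active = percent inhibition above its own plate's cutoff, namely the mean of that plate's compound wells plus 3 SD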;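 note: peak over basal fluorescence ratio during 140 s after agonist addition; 0% = ACh EC80 plus DMSO and 100% = DMSO alone without agonist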
CHRM1 PAM – positive allosteric modulators of human M1 muscarinic receptor; CHO-K1 hM1, Fluo-8 calcium fluorescence, ACh EC20; 0% = ACh EC20, 100% = maximal ACh; 360,000 tested, 0.088% active; AID 588819; P11229; activation, % at 3 µM; in the data active = activation above about 19%, passing the limit was not always enough
M5 antag – CHRM5 antagonism in calcium assay. P08912. CHO-hM5 cells, Fluo-8 calcium fluorescence, ACh EC80. inhibition, % at 3 µM. 360,000 tested, 0.59% active;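 active = inhibition above a per-plate cutoff, the mean of that plate's test compounds plus 3 SD, cut at about 27% in these data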;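 note: 0% = acetylcholine EC80 with DMSO and 100% = DMSO without agonist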
CHRM1 agonist – human M1 muscarinic receptor agonism. P11229. CHO-K1 hM1, Fluo-8 calcium fluorescence, agonist mode; 0% DMSO, 100% acetylcholine EC100. activation, % at 3 µM. 360,000 tested, 0.33% active;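 active = activation above the run's mean compound activation plus 3 SD, cut at about 16% in these data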;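 note: peak over basal fluorescence ratio within a 140 s kinetic read after compound addition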
Starred values were filed as active, the others as inactive. Sampled rows, rich in hits. Any-hit rate of the full collection: about 2.1%.

SMILES | M5 PAM | M5 ag | M1 antag | CHRM1 PAM | M5 antag | CHRM1 agonist
CCCc1nc(SCC(=O)c2ccccc2)c2c(=O)n(C)c(=O)n(C)c2n1 | -2 | -1 | 3 | 0 | -1 | -4
Cc1c(C)n(C)c2ccc(C(=O)NCCCN3CCN(c4ccc(F)cc4)CC3)cc12 | -5 | -8 | 3 | -4 | 20 | -6
COc1ccc(CCn2c(N)cc(=O)[nH]c2=O)cc1OC | 4 | 1 | 28* | -14 | -2 | 0
CONC(=O)c1ccc(-c2cccc3nccn23)cc1 | -3 | 1 | -4 | 1 | 5 | -8
C(=C\c1ccccc1)/CN1CCN(C(c2ccnc3ccccc23)c2nnnn2C2CCCCC2)CC1 (configuration not stated) | -22 | -8 | 17 | -26 | 24 | -7
CCC(=O)c1ccc(OCc2ccc(C(=O)c3ccccc3)cc2)cc1 | -25 | 3 | 51* | -19 | 22 | -3
CCCCN(C(=O)CCC(=O)Nc1cc(C)on1)C(C(=O)NC1CCCC1)c1ccccc1C (configuration not stated) | -1 | -3 | -11 | 5 | 11 | -6
O=C(O)CCC(=O)N1N=C(c2ccc(Br)cc2)CC1c1ccc(Br)cc1 (configuration not stated) | 2 | 3 | -1 | 4 | 5 | -2
CSc1ccc(Cn2nnc(C(=O)NCc3ccccc3)c2N)cc1 | -4 | 42* | 14 | -3 | 9 | 34*
CN(CCOC(=O)c1cccc(Br)c1)C(C)(C)C | -1 | -6 | 13 | -8 | -2 | -5
Cc1ccc(NC2SC(=O)N(Cc3cccc(C(=O)O)c3)C2=O)cc1 (configuration not stated) | 23* | -1 | 1 | 4 | -1 | -1
CCN(CC)S(=O)(=O)c1cccc(NC(=O)COC(=O)c2[nH]c(C)c(C(C)=O)c2C)c1 | -7 | 2 | 31* | -16 | 11 | 4
CCc1c(O)nc(SCC(=O)Nc2ccccc2)n(-c2ccccc2C)c1=O | 1 | 1 | -28 | 29* | -3 | 6
Cc1ccc(C(=O)N(C)c2ccc(OCC(=O)N3c4ccc(C)cc4C4CN(C)CCC43)cc2)cc1 (configuration not stated) | -9 | -6 | 23* | -30 | -3 | -15
COc1ccccc1CCNC(=O)C(=O)c1cn(CC(=O)N2CCCC2)c2ccccc12 | 1 | -2 | -6 | 12 | -7 | -5
O=C1NC(=S)S/C1=C\C=C\c1ccc([N+](=O)[O-])o1 | -10 | 26* | 55* | -5 | 48* | 17*
Cc1noc(C)c1S(=O)(=O)Nc1ccc(C(=O)N2CCN(c3cccc(Cl)c3)CC2)cc1 | -21 | 7 | 17 | -16 | 27* | 3
CCO[C@H]1OC(C(=O)N2CCOCC2)=C[C@@H](c2ccccc2)[C@@H]1CCCO | -5 | 1 | 67* | -22 | 6 | -9
CCN(CC)S(=O)(=O)c1ccc(N2CCN(c3ccccc3OC)CC2)c(N)c1 | -16 | 7 | 34* | -18 | 30* | 1
Cc1ccc(F)cc1NC(=O)C1CC(=O)N(Cc2ccccc2)C1 (configuration not stated) | 3 | 0 | -19 | 14 | -8 | 1
COc1ccc(CCNC(=O)c2ccc3c(c2)N(Cc2ccc(C)cc2)CCS3)cc1OC | -16 | -9 | 34 | -14 | 39* | -6
C/C=C(\C)CN1CCc2cc(OC)c(OC)cc2C1 | 4 | -2 | 2 | -1 | -3 | -13
N#Cc1nc(-c2cccs2)oc1NCCc1ccccc1 | -2 | -4 | -9 | 7 | 12 | -4
CN(C)C(CNC(C(=O)Nc1ccc(F)cc1)c1ccccc1)c1ccccc1 (configuration not stated) | -17 | -6 | 84* | -31 | 14 | -7
Cc1cc(-c2ccccc2)[nH]c(=O)c1S(=O)(=O)c1ccccc1 | 21* | -4 | -11 | 10 | 4 | 1
SMILES | M5 PAM | M5 ag | M1 antag | CHRM1 PAM | M5 antag | CHRM1 agonist
COc1ccc(C(=O)OCCOc2ccccc2C(C)=O)c(O)c1 | -7 | -3 | -11 | 10 | -1 | -8
O=S(=O)(Nc1cccnc1)c1ccc(C2CCCCC2)cc1 | -13 | 4 | 27* | -19 | 18 | 6
CC1CCCN(CC(=O)Nc2ccc(S(=O)(=O)N3CCCC3)cc2)C1 (configuration not stated) | -6 | -9 | 67* | -34 | 18 | -12
COc1cc(/C=N/NS(=O)(=O)c2ccc(Br)cc2)ccc1O | 0 | 2 | -8 | 4 | -6 | 1
CC1CCCCN1C(=O)COC(=O)c1cc(-c2cccs2)nn1-c1ccccc1 (configuration not stated) | -2 | -11 | 45* | -26 | 5 | -7
COc1ccc(Cl)cc1C(=O)Nc1cc(=O)n(C)c(=O)n1C | 0 | 1 | 16 | -7 | 0 | -4
CC(C)(C)C1CCC(=NNC(=S)NCc2ccccc2)CC1 (configuration not stated) | 1 | 1 | -9 | 3 | 7 | -4
COCC(C)NC(=S)Nc1ccccc1[N+](=O)[O-] (configuration not stated) | 20* | 5 | -8 | 8 | -12 | -2
CCN(CC)c1ccc(/C=C(\C#N)C(=O)c2ccc(Br)cc2)cc1 | -18 | 108* | 85* | -21 | 70* | 178*
CCCCn1nnnc1C(c1ccnc2ccccc12)N1CCN(C/C=C/c2ccccc2)CC1 (configuration not stated) | -22 | -8 | 80* | -27 | 37* | -6
COc1ccc(NC(=O)CN2C(=O)NC(C)(c3ccc4c(c3)OCO4)C2=O)cc1S(N)(=O)=O (configuration not stated) | 11 | 3 | -12 | 10 | 7 | -3
CCC(Sc1ccc(Cl)cc1)C(=O)Nc1nnc(-c2cccc([N+](=O)[O-])c2)s1 (configuration not stated) | -2 | 2 | -9 | 5 | -3 | 20*
O=C(NCc1ccc(F)cc1)c1cccc2c1C(=O)c1ccc(N3CCC(Cc4ccccc4)CC3)cc1S2(=O)=O | 5 | 2 | 4 | 2 | 5 | -5
CCOc1ccc(C(=O)NCCN2CCCC2)cc1 | -4 | -7 | -11 | 9 | -7 | -9
O=C(c1cnc2ccc3ccccc3c2c1)c1cc(F)ccc1O | -2 | 1 | 0 | 3 | 8 | 6
Nc1ncc(Br)cc1S(=O)(=O)N1CCCCCC1 | -15 | -8 | 26 | -12 | 29* | -5
COc1cc2c3c(c1)C(C)CC(C)(C)N3C(=O)C2=O (configuration not stated) | 4 | 21 | -5 | 3 | 1 | -7
Cc1ccc2c(c1)N(C(=O)CCC(=O)N1CCN(c3ccccn3)CC1)CCO2 | -10 | 4 | 36* | -7 | 9 | -8
S=C(Nc1ccc(Cl)cc1)N(CCCN1CCOCC1)Cc1cccs1 | -3 | -14 | 45* | -25 | 15 | -9

High-throughput results as filed in PubChem.
